# rRNA inh HTS = reduced GFP signal of wild-type E. coli, primary screen, bacterial rRNA inhibitor project, GFP/RFP fluorescence, OD600, single point; E. coli WT GFP vs humanized-ribosome RFP mutants, 24 h; hits give low values; DMSO median 0, no signal -100; GFP signal change (wild-type ribosome), % (no concentration beside the values); hit rate 1.6% among 350,000; AID 720706, 2013;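 active = significant combined selectivity score with lowered wild-type GFP, culture density cut under 30%, mutant RFP and density less affected; inactive = any of these conditions unmet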
# PvdQ acylase = P. aeruginosa PvdQ acylase inhibitors, primary screen, biochemical, fluorescence, plate reader and imaging, single point | inhibition, % at 10 µM | hit rate 0.063% among 340,000 | purified PvdQ acylase | AID 488965, 2010; in the data active = inhibition above about 30%, passing the limit was not always enough;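 also: 0% = vehicle neutral wells and 100% = reference inhibitor wells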
# dFosB act = activators of delta FosB homodimer, primary screen, biochemical, fluorescence polarization, TAMRA-CDK5 oligo, single point; Protein FosB (Mus musculus), P13346; purified delta FosB; percent of positive-control signal above neutral wells; activation, % at 25 µM; hit rate 0.99% among 340,000;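 active = mean activation above about 17%, with every replicate also reaching it, limit read from the data, passing the limit was not always enough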
# Xi reactivation = activators of inactive X chromosome reactivation, primary screen, imaging, XiGFP fibroblasts, GFP high-content imaging, set 2; XiGFP mouse fibroblasts, % GFP-positive cells imaging, 3 d; cells co-treated with 5-aza-dC sensitizer; scaled so ellipticine positive control = 100%; activation, % at 7.58 µM; hit rate 0.055% among 360,000; AID 743238, 2013;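 active = mean normalized replicate activation at least 10% and every replicate at or above 10%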;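 also: 0% = median of on-plate neutral control wells and 100% = ellipticine 6 µM median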
#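 Assay system: SV40-immortalized XiGFP fibroblast cells, line 68-5-11; buffer or medium: DMEM plus 5-aza-dC sensitizer; compound: one concentration, pinned; timing: compounds 3 days, fix/stain 15 min at room temperature; benchmarks: positive control ellipticine, 6 µM final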
# SR-BI uptake up = activators of SR-BI mediated DiI-HDL uptake, primary screen, ldlA[mSR-BI] CHO cells, DiI fluorescence. 3 h; 100 = double the neutral-control signal. activation, % at 12.5 µM. hit rate 0.096% among 320,000;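 active = mean replicate activation of at least 60% and every replicate at or above 60%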;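 also: 0% = median plate neutral-control signal and 100% = twice that signal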
#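 Test system: SR-BI-overexpressing, LDLR-lacking CHO cells. Measured by: DiI fluorescence, bottom read. Medium: Ham's F12 with 0.5% BSA, HEPES 25 mM, pH 7.4. Timing: 3 h uptake period with compound, 37 °C.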
# SR-BI DiI inh = inhibitors of SR-BI mediated HDL lipid uptake, primary screen, ldlA[mSR-BI] cells, fluorescence, single point. inhibition, % at 12.5 µM. ldlA[mSR-BI] CHO cells, DiI-HDL uptake fluorescence, 3 h. Scavenger receptor class B member 1 (Mus musculus), Q61009. hit rate 0.96% among 320,000. AID 488896, 2010;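 active = mean replicate inhibition of at least 70% and a set share of replicates each scoring 70 or more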;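 also: 0% = median of neutral control wells and 100% = median of positive control wells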
# Target sequence (Q61009 whole entry, looked up): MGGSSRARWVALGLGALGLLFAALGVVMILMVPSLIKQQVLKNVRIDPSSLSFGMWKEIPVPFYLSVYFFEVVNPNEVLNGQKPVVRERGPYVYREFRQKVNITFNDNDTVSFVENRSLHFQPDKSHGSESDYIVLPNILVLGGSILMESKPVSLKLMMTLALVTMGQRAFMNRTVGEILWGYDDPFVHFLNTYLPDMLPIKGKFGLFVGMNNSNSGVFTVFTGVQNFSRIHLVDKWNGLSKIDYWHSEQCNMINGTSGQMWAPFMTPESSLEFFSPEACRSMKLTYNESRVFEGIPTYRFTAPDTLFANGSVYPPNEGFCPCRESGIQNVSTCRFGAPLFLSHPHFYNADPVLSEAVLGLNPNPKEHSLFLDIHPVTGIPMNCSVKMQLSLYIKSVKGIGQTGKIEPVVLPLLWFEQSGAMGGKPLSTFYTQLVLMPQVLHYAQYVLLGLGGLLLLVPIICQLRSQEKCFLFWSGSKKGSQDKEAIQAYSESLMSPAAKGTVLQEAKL
# Numbers without * were called inactive; ? = inconclusive; / = not tested or not shown. Only some compounds are listed: those with a hit (about 2.6% of all), similar ones and a draw of the others.
SMILES,rRNA inh HTS,PvdQ acylase,dFosB act,Xi reactivation,SR-BI uptake up,SR-BI DiI inh
O=[N+]([O-])c1cccc(COc2ccc(CO)cc2)c1,5.0,/,/,0.0,/,/
CC(Nc1nc(-c2cccc(Br)c2)cs1)c1nc2cc(Cl)c(N3CCCCC3)cc2n1CCOCCO (stereo unspecified),19.1,-5.6,-0.5,0.0,-75.4,75.4*
C[C@@H]1CCCCO[C@@H](CN(C)Cc2ccc3c(c2)OCO3)[C@@H](C)CN([C@@H](C)CO)C(=O)c2cc(NS(=O)(=O)c3cccs3)ccc2O1,0.8,/,/,0.0,/,/
C[C@H](CO)N1C[C@H](C)[C@H](CN(C)C(=O)c2ccncc2)Oc2ncc(-c3ccc(F)cc3)cc2C1=O,2.8,/,/,-0.1,/,/
O=C1COc2ccc(C(=O)CSc3nnc(Cc4ccccc4)o3)cc2N1,8.8,-17.4,-0.9,0.0,14.1,-14.1
CC(C)CNC(=S)NNC(=O)c1csc2c1CCC(C)C2 (stereo unspecified),/,-12.7,0.4,/,-19.7,19.7
O=C(c1ccc(Cl)cc1)N1CCC2CC1c1cc(-c3ccccc3)ccc12 (stereo unspecified),-2.7,-7.9,-4.8,0.1,-27.3,27.3
COc1ccccc1CCNC(=O)c1cc(-c2ccncc2)nc2ccc(Br)cc12,10.9,-6.8,?,0.0,-77.4,77.5*
O=C(CCC(=O)Nc1ccccc1)NNS(=O)(=O)c1ccc(Cl)cc1,0.0,-9.8,-3.4,0.2,-3.0,3.0
O=C(Cc1ccccc1)N/N=C/c1cc(Br)cc(Cl)c1O,19.0,8.6,54.0*,0.0,-53.8,53.8
O=C(NC1CCCCC1)c1ccc2ccccc2c1O,-48.0,/,/,0.1,/,/
CC(=O)N1N=C(c2cccs2)CC1c1ccco1 (stereo unspecified),7.3,-16.5,-1.3,0.3,4.8,-4.8
Cc1ccc(-c2c(C(=O)N/N=C/c3c[nH]c4ccccc34)nnn2-c2nonc2N)cc1,0.6,18.1,7.2,0.0,-84.6,84.6*
O=C(Nc1nc2c(s1)CCCC2)c1cccnc1,10.2,9.8,-2.1,/,-15.3,15.3
Cc1ccccc1C(=O)Nc1nnc(CC(=O)N/N=C/c2cn(Cc3ccccc3)c3ccccc23)s1,4.9,-8.6,-4.0,1.5,/,/
CCOC(=O)c1cnc2c(CC)cccc2c1NCCCN1CCOCC1,1.3,-5.0,5.4,0.0,-14.0,14.0
Oc1ccc(N=Nc2ccccc2-c2nn[nH]n2)c(O)c1,-31.0*,-4.0,-21.8,0.0,-7.6,7.6
O=C1NC(=O)c2cc(Oc3ccc([N+](=O)[O-])cc3)ccc21,/,-17.3,1.3,0.0,3.7,-3.7
COC(=O)c1cc(OC)c(OC)cc1NC(=O)C(C)Sc1ccc(C)cc1 (stereo unspecified),-26.1*,-11.6,-2.5,/,1.4,-1.4
Cn1nc(C(=O)NNC(=O)COc2ccccc2)c2ccccc2c1=O,12.6,-18.9,-1.7,-0.1,5.8,-5.8
C[C@H]1CCCCO[C@H](CN(C)S(=O)(=O)c2cccs2)[C@@H](C)CN([C@@H](C)CO)C(=O)c2cc(NC(=O)Nc3ccc(F)cc3)ccc2O1,1.9,/,/,0.1,/,/
Cc1noc(C)c1S(=O)(=O)Nc1ccc2c(c1)C(=O)N([C@@H](C)CO)C[C@@H](C)[C@H](CN(C)S(=O)(=O)c1cccs1)OCCCC[C@H](C)O2,-0.5,/,/,0.2,/,/
CC1(C)c2[nH]c3ccccc3c2C[C@@H]2C(=O)N(c3cc(F)ccc3F)C(=O)N21,/,-9.1,-0.5,0.0,-77.2,77.2*
Cc1nc2ccccc2n2c(-c3ccccc3)c3c(=O)n(C)c(=O)n(C)c3c12,-34.0*,-8.5,-2.5,/,-23.3,23.3
C=CCn1c(SC(C)C(=O)NC2CC2)nnc1-c1ccoc1C (stereo unspecified),4.1,-8.7,-5.2,0.1,23.0,-23.0
SMILES,rRNA inh HTS,PvdQ acylase,dFosB act,Xi reactivation,SR-BI uptake up,SR-BI DiI inh
O=S(=O)(NC1CCCCCCC1)c1ccccc1,-17.6,10.2,1.7,0.2,10.9,-10.9
Cc1noc(C)c1NC(=O)N(C)C[C@H]1Oc2c(NC(=O)Nc3cccc4ccccc34)cccc2C(=O)N([C@@H](C)CO)C[C@@H]1C,-1.7,/,/,-0.7,/,/
COc1ccccc1C(=O)Nc1ccccc1N1CCN(C(=O)c2ccc(Cl)cc2)CC1,-15.3,8.6,0.3,-0.1,-61.0,61.0
CC(Sc1nc(O)c(-c2ccccc2)c(=O)[nH]1)C(=O)Nc1ccc(Cl)cc1 (stereo unspecified),-23.9*,-12.0,-2.5,0.0,-6.4,6.4
C(=C\N1CCCCCC1)/c1nnnn1-c1ccc(-c2ccccc2)cc1,15.6,-14.2,-15.0,0.0,0.5,-0.5
CCc1nnc(NC(=O)c2nc(S(=O)(=O)Cc3ccc(C)cc3)ncc2Cl)s1,3.6,-2.2,4.0,0.2,64.3*,-64.3
CCN(CCO)c1ccc(N=Nc2cc(C)[nH]n2)cc1,-21.1*,2.2,-10.2,-0.1,-3.1,3.1
COc1cc2c(cc1OC)CN(CCC(C)c1ccc(Cl)cc1)CC2 (stereo unspecified),-32.6*,-7.9,-9.2,0.0,12.4,-12.3
CCn1c(SCC(=O)c2ccc3c(c2)Cc2ccccc2-3)nnc1-c1ccc(N)cc1,/,4.3,3.3,/,-76.6,76.6*
O=C(Nc1ncc(Cc2cc(Cl)ccc2Cl)s1)c1ccc([N+](=O)[O-])cc1,/,1.5,-15.7,/,-81.5,81.5*
CC(NC(=O)COC(=O)c1ccccc1O)C1CC2CCC1C2 (stereo unspecified),3.6,-2.4,0.9,0.3,8.4,-8.4
C[C@@H]1CN([C@@H](C)CO)C(=O)c2cccc(NS(C)(=O)=O)c2O[C@H]1CN(C)C(=O)Nc1ccccc1,-0.7,/,/,0.0,/,/
Cc1c(CNCCc2ccccc2Cl)c(C(=O)O)c(C)n1-c1ccccc1,2.2,-8.8,-6.3,0.0,169.1*,-169.1
Cc1ccc(C(C)C)c(OCc2ccc(C(=O)N/N=C/c3ccc(O)cc3O)cc2)c1,/,-7.5,-2.8,-0.1,-129.4,129.4*
COc1ccccc1-c1oc2ccccc2c1-c1ccc2cc[nH]c2c1,3.3,-18.4,-1.3,0.0,-80.0,80.0*
O=C(CNC(=O)c1ccc2c(c1)OCO2)N/N=C/c1cc(Br)ccc1O,5.8,-12.3,61.7*,0.7,2.9,-2.9
N=c1n(CCN2CCOCC2)c2ccccc2n1CC(=O)c1cccc([N+](=O)[O-])c1,7.7,1.9,-4.6,0.1,-76.9,76.9*
O=C(COc1ccc(Cl)cc1)NCc1nnc(SCC(=O)c2ccccc2)o1,/,-11.0,-7.7,/,-9.2,9.2
Clc1ccccc1Nc1nc(-c2ccncc2)nc2ccccc12,-12.3,-1.9,-27.4,0.3,-67.0,67.0
CCC(CC)C(=O)Nc1c(C(=O)N2CCN(c3ccccc3)CC2)oc2ccccc12,-30.4*,-5.4,-1.8,0.2,-33.9,33.9

# Screening data: PubChem BioAssay, Broad Institute
